Source: ChEMBL document CHEMBL1156153, “Novel benzofuran-3-one indole inhibitors of PI3 kinase-alpha and the mammalian target of rapamycin: hit to lead studies” (Bioorg Med Chem Lett, 2010)
Values after ≈ are worked out from the molar mass of the structure shown.

Target: CYP3A4 (Homo sapiens, UniProt P08684)
Assay: Inhibition of CYP3A4 at 3 uM
Format: ADME
Conditions: not given

CYP3A4, sequence (P08684 whole entry): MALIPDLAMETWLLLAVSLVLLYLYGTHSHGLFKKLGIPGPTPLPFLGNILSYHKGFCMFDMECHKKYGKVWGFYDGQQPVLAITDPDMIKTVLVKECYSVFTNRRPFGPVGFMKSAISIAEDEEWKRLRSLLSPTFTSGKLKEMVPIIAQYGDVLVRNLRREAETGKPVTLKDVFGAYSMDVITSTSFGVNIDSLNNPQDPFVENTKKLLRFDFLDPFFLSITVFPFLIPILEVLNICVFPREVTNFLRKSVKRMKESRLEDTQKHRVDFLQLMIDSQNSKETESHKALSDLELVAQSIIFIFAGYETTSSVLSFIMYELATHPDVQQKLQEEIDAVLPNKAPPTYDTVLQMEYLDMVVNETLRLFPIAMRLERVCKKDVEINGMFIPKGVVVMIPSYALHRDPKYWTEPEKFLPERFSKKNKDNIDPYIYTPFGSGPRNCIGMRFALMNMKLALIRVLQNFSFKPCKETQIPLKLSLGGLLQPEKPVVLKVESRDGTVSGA

Row | SMILES | inhibition at 3 µM [%]
1 | COc1ccc2c(c1)c(/C=C1\Oc3cc(O)cc(O)c3C1=O)c(C)n2CCN1CCOCC1 | 64
2 | COc1ccc2[nH]c(-c3ccccc3)c(/C=C3\Oc4cc(O)cc(O)c4C3=O)c2c1 | 77
3 | COc1ccc2c(c1)c(/C=C1\Oc3cc(O)cc(O)c3C1=O)c(C)n2CCCN1CCOCC1 | 68

Next, values leading:

Row | inhibition at 3 µM [%] | SMILES
4 | 58 | COc1ccc2[nH]cc(/C=C3\Oc4cc(O)cc(O)c4C3=O)c2c1
5 | 75 | COc1ccc2c(c1)c(/C=C1\Oc3cc(O)cc(O)c3C1=O)c(C)n2C
6 | 79 | COc1ccc2[nH]c(C)c(/C=C3\Oc4cc(O)cc(O)c4C3=O)c2c1

System: LoVo
Assay: Antiproliferative activity against human LoVo cells
Format: functional, cell-based
Conditions: not given
Method in brief: (§1)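 Cell growth density monitored in Caco-2 (epithelial colorectal adenocarcinoma), LoVo (colon carcinoma) and PC3MM2/PC3 (prostate cancer) cultures; IC50 from means of two experiments.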

Row | SMILES | IC50 [nM]
7 | COc1ccc2c(c1)c(/C=C1\Oc3cc(O)cc(O)c3C1=O)c(C)n2CCN1CCOCC1 | 2300
8 | COc1ccc2[nH]c(-c3ccccc3)c(/C=C3\Oc4cc(O)cc(O)c4C3=O)c2c1 | 1200
9 | COc1ccc2c(c1)c(/C=C1\Oc3cc(O)cc(O)c3C1=O)c(C)n2CCCN1CCOCC1 | 4600

Next, values leading:

Row | IC50 [nM] | SMILES
10 | 2500 | COc1ccc2c(c1)c(/C=C1\Oc3cc(O)cc(O)c3C1=O)c(C)n2C
11 | 3600 | COc1ccc2[nH]c(C)c(/C=C3\Oc4cc(O)cc(O)c4C3=O)c2c1

Target: Serine/threonine-protein kinase mTOR (Homo sapiens, UniProt P42345)
Assay: Inhibition of mTOR
Conditions: not given
Method in brief: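 DELFIA-format mTOR kinase assay monitoring phosphorylation of His6-S6K substrate.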

Row | SMILES | IC50 [nM]
12 | COc1ccc2c(c1)c(/C=C1\Oc3cc(O)cc(O)c3C1=O)c(C)n2CCN1CCOCC1 | 9
13 | COc1ccc2[nH]c(-c3ccccc3)c(/C=C3\Oc4cc(O)cc(O)c4C3=O)c2c1 | 10
14 | COc1ccc2c(c1)c(/C=C1\Oc3cc(O)cc(O)c3C1=O)c(C)n2CCCN1CCOCC1 | 18

Second part, the molecule after the results:

Row | IC50 [nM] | SMILES
15 | 4 | COc1ccc2c(c1)c(/C=C1\Oc3cc(O)cc(O)c3C1=O)c(C)n2C
16 | 3 | COc1ccc2[nH]c(C)c(/C=C3\Oc4cc(O)cc(O)c4C3=O)c2c1

Target: Phosphatidylinositol 4,5-bisphosphate 3-kinase catalytic subunit alpha isoform (Homo sapiens, UniProt P42336)
Assay: Inhibition of PI3Kalpha
Conditions: not given

Phosphatidylinositol 4,5-bisphosphate 3-kinase catalytic subunit alpha isoform, sequence (P42336 whole entry, canonical isoform): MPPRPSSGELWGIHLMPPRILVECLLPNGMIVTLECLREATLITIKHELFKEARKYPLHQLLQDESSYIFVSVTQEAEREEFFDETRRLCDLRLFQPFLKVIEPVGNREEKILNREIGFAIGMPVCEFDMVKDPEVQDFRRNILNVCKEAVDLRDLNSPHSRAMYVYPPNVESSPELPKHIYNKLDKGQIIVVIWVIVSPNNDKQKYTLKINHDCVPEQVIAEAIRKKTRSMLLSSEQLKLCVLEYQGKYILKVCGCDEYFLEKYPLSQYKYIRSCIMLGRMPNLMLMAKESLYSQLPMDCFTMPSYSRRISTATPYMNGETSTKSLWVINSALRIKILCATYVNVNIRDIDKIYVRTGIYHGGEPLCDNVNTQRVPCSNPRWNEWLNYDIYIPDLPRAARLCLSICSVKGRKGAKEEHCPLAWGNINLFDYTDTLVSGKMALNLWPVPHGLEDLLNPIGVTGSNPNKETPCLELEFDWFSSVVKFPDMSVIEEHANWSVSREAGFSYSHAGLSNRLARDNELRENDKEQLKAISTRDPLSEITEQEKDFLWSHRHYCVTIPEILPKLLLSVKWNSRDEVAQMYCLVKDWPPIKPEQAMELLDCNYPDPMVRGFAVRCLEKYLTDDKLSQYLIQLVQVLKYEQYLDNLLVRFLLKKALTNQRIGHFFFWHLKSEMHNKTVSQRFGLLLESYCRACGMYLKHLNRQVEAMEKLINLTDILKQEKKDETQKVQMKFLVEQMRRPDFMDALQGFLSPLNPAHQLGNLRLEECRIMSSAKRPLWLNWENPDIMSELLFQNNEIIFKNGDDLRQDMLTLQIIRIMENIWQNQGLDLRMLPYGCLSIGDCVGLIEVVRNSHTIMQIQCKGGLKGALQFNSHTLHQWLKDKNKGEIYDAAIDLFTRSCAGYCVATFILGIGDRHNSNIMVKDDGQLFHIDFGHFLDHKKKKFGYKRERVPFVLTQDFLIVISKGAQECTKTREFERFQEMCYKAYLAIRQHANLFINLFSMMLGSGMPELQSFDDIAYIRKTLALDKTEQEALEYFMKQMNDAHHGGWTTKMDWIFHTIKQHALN

Row | SMILES | IC50 [nM]
17 | COc1ccc2c(c1)c(/C=C1\Oc3cc(O)cc(O)c3C1=O)c(C)n2CCN1CCOCC1 | 11
18 | COc1ccc2c(c1)c(/C=C1\Oc3cc(O)cc(O)c3C1=O)c(C)n2CCCN1CCOCC1 | 8

Second part, the molecule after the results:

Row | IC50 [nM] | SMILES
19 | 7 | COc1ccc2c(c1)c(/C=C1\Oc3cc(O)cc(O)c3C1=O)c(C)n2C
20 | 3 | COc1ccc2[nH]c(C)c(/C=C3\Oc4cc(O)cc(O)c4C3=O)c2c1

System: Caco-2
Assay: Antiproliferative activity against human Caco-2 cells
Format: functional, cell-based
Conditions: not given
Method in brief: as §1

Row | SMILES | IC50 [nM]
21 | COc1ccc2c(c1)c(/C=C1\Oc3cc(O)cc(O)c3C1=O)c(C)n2CCN1CCOCC1 | 2000
22 | COc1ccc2[nH]c(-c3ccccc3)c(/C=C3\Oc4cc(O)cc(O)c4C3=O)c2c1 | 2100
23 | COc1ccc2c(c1)c(/C=C1\Oc3cc(O)cc(O)c3C1=O)c(C)n2CCCN1CCOCC1 | 4700

More lines, now with the values ahead:

Row | IC50 [nM] | SMILES
24 | 7200 | COc1ccc2c(c1)c(/C=C1\Oc3cc(O)cc(O)c3C1=O)c(C)n2C
25 | 9000 | COc1ccc2[nH]c(C)c(/C=C3\Oc4cc(O)cc(O)c4C3=O)c2c1

Target: Phosphatidylinositol 4,5-bisphosphate 3-kinase catalytic subunit gamma isoform (Homo sapiens, UniProt P48736)
Assay: Inhibition of PI3Kgamma
Conditions: not given
Method in brief: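 Fluorescence polarization assays for PI3K-α (p110α) and PI3K-γ (p110γ) monitored PIP3 production.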

Phosphatidylinositol 4,5-bisphosphate 3-kinase catalytic subunit gamma isoform, sequence (P48736 whole entry, canonical isoform): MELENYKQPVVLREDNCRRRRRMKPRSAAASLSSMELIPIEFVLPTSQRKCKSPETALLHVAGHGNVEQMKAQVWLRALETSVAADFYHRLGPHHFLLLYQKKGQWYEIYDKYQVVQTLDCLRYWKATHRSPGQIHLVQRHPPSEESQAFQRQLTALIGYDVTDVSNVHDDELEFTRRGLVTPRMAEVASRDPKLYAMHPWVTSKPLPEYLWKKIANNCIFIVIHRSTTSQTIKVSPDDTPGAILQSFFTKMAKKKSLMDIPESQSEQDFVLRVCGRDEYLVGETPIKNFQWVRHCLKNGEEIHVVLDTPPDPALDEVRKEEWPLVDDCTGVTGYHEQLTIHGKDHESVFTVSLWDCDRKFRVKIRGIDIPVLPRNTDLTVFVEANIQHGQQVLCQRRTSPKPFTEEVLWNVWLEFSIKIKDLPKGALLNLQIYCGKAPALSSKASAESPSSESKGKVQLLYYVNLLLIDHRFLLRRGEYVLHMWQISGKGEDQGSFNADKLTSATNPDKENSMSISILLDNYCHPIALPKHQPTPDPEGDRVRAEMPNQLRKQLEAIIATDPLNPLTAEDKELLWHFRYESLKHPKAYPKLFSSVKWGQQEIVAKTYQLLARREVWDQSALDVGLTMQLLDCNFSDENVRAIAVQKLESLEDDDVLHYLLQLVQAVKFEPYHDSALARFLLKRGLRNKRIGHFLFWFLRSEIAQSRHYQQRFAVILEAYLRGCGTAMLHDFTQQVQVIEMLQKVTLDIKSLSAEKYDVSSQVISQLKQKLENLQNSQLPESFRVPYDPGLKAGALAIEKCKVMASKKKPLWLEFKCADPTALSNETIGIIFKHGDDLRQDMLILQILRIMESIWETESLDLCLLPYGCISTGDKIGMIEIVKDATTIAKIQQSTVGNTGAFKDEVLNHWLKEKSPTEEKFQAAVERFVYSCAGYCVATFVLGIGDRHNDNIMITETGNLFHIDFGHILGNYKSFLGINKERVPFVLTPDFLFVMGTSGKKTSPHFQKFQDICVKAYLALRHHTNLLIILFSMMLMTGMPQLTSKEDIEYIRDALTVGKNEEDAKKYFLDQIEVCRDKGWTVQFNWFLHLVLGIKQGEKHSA

Row | SMILES | IC50 [nM]
26 | COc1ccc2c(c1)c(/C=C1\Oc3cc(O)cc(O)c3C1=O)c(C)n2CCN1CCOCC1 | 155
27 | COc1ccc2[nH]c(-c3ccccc3)c(/C=C3\Oc4cc(O)cc(O)c4C3=O)c2c1 | 11
28 | COc1ccc2c(c1)c(/C=C1\Oc3cc(O)cc(O)c3C1=O)c(C)n2CCCN1CCOCC1 | 76

The next lines start with the values.

Row | IC50 [nM] | SMILES
29 | 54 | COc1ccc2c(c1)c(/C=C1\Oc3cc(O)cc(O)c3C1=O)c(C)n2C
30 | 25 | COc1ccc2[nH]c(C)c(/C=C3\Oc4cc(O)cc(O)c4C3=O)c2c1

System: not listed separately
Assay: Inhibition of PI3K in human PC3 cells assessed as inhibition AKT phosphorylation after 6 hrs by densitometry
Format: cell-based
Conditions: PC-3, 6 h
Method in brief: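 PC-3 prostate cancer cells exposed to DMSO, 10 µM […] as positive control, or graded doses of test agent for 6 h. Lysates immunoblotted for Akt phosphorylated at Thr308 and for p-4EBP1. Inhibition assessed by densitometry of the p-Akt blots.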

Row | IC50 [nM] | SMILES
31 | 385 | COc1ccc2[nH]c(-c3ccccc3)c(/C=C3\Oc4cc(O)cc(O)c4C3=O)c2c1

System: not listed separately
Assay: Aqueous solubility at pH 7.4
Format: physicochemical
Conditions: not given
Method in brief: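 Aqueous solubility measured at pH 7.4, reported in µg/mL.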

Row | SMILES | solubility [µg/mL]
32 | COc1ccc2c(c1)c(/C=C1\Oc3cc(O)cc(O)c3C1=O)c(C)n2CCN1CCOCC1 | 6 (≈ 13.3 µM)
33 | COc1ccc2c(c1)c(/C=C1\Oc3cc(O)cc(O)c3C1=O)c(C)n2CCCN1CCOCC1 | 1 (≈ 2.15 µM)

Results, then the molecule that gave them:

Row | solubility [µg/mL] | SMILES
34 | 12 (≈ 37.1 µM) | COc1ccc2[nH]cc(/C=C3\Oc4cc(O)cc(O)c4C3=O)c2c1
35 | 1 (≈ 2.85 µM) | COc1ccc2c(c1)c(/C=C1\Oc3cc(O)cc(O)c3C1=O)c(C)n2C
36 | 1 (≈ 2.96 µM) | COc1ccc2[nH]c(C)c(/C=C3\Oc4cc(O)cc(O)c4C3=O)c2c1

System: PC-3
Assay: Antiproliferative activity against human PC3 cells
Format: functional, cell-based
Conditions: not given
Method in brief: as §1

Row | SMILES | IC50 [nM]
37 | COc1ccc2c(c1)c(/C=C1\Oc3cc(O)cc(O)c3C1=O)c(C)n2CCN1CCOCC1 | 1500
38 | COc1ccc2[nH]c(-c3ccccc3)c(/C=C3\Oc4cc(O)cc(O)c4C3=O)c2c1 | 800
39 | COc1ccc2c(c1)c(/C=C1\Oc3cc(O)cc(O)c3C1=O)c(C)n2CCCN1CCOCC1 | 2400

Continued, values first:

Row | IC50 [nM] | SMILES
40 | 1300 | COc1ccc2c(c1)c(/C=C1\Oc3cc(O)cc(O)c3C1=O)c(C)n2C
41 | 4000 | COc1ccc2[nH]c(C)c(/C=C3\Oc4cc(O)cc(O)c4C3=O)c2c1
